# CHOP inhibitor = inhibitors of CHOP induction in ER stress response; CHO-K1 CHOP-promoter luciferase, tunicamycin-induced, 15-18 h; inhibition, % at 10 µM; actives 3.8% (n = 220,000); AID 2732;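 active = compounds that reduced the stress-induced luciferase reporter signal by more than about 70% of percent inhibition, limit read from the data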;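 note: 0% = tunicamycin plus vehicle and 100% = wells without tunicamycin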
# Beta2AR agonist = human beta-2 adrenergic receptor agonism by FAP; P07550; Am2.2-beta2AR cells, FAP receptor internalization, flow cytometry; response, % (test concentration not listed); actives 0.43% (n = 340,000); AID 504454;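 active = response above a set limit, near 3 SD of response in nonfluorescent compounds, cut at about 42% in these data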
# Dynein transport = dynein cargo transport inhibition | 3617.4 mouse cells, GR-EGFP nuclear translocation imaging; test concentration mostly 20 µM; stimulated with dexamethasone, 1 µM; hits give low values | z-score, hits read low | actives 0.47% (n = 220,000) | AID 1381;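 active = plate z-score of nuclear minus cytoplasmic receptor signal below a set negative limit, without overly bright fluorescence or cell loss, cut at about -3.5 in these data, passing the limit was not always enough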;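 note: z-score of nuclear minus cytoplasmic ring GR-EGFP intensity difference per well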
#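 medium = tetracycline-free induction medium containing charcoal-stripped FBS | probe or stimulus = dexamethasone, 1.0 µM final | timing = 48 h induction, then 1 h compound, then 30 min agonist, 37 °C | detection = automated 10x imaging of fixed Hoechst-stained cells | read-out basis = nuclear versus cytoplasmic GR-EGFP signal, averaged per well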
# CHOP UPR activ = apoptotic UPR (CHOP) activation | actives 0.34% (n = 330,000) | activation, % at 10 µM | CHO-CHOP luciferase reporter, luminescence; percent of tunicamycin response over DMSO baseline;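 active = at 10 µM dose, activation of 40% or more, normalized to positive control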;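 note: 100% = tunicamycin at 10 µg/mL and 0% = DMSO alone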
#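 Assay system: CHO-CHOP cells, stable luciferase reporter of PERK-eIF2a-CHOP signalling / Buffer or medium: F12 plus 10% serum / Compound dosing: one dose, 10 µM in 0.5% DMSO / Times: 6 h compound treatment, 37 °C / Technique: luciferase luminescence / Read-out: % reporter activation, DMSO baseline versus tunicamycin full activation / Benchmarks: tunicamycin and DMSO controls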
# UPR XBP1 act = activators of adaptive arm of unfolded protein response (XBP1); CHO-XBP1 luciferase reporter, IRE1-XBP1 UPR activation, luminescence; percent of tunicamycin response, DMSO as zero; activation, % at 20 µM; actives 0.33% (n = 330,000); AID 463104;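 active = versus positive control, 20 µM dose yields 30% or more activation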;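 note: 100% = tunicamycin at 10 µg/mL and 0% = DMSO only wells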
#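 incubation = overnight seeding at 37 °C, 6 h compound treatment at 37 °C | assay system = CHO-XBP1 cells stably carrying IRE1-XBP1-driven luciferase reporter | input = 1000 cells per well | detection = luciferase luminescence | dosing = single point, 20 µM final compound, 1% DMSO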
# p-CIP stab down = lowers stability of the mouse p/CIP coactivator protein; decrease of EGFP signal, % at 10 µM; Q05BA5; actives 0.01% (n = 290,000); F442A p/CIP-EGFP cells, EGFP fluorescence, 16 h; AID 1984;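 active = EGFP signal decrease of at least 30% at 10 µM or well 3 SD below plate mean, unless failing retest; inactive = the rest, including hits failing retest or dose response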
# Target sequence (Q05BA5 1-1403): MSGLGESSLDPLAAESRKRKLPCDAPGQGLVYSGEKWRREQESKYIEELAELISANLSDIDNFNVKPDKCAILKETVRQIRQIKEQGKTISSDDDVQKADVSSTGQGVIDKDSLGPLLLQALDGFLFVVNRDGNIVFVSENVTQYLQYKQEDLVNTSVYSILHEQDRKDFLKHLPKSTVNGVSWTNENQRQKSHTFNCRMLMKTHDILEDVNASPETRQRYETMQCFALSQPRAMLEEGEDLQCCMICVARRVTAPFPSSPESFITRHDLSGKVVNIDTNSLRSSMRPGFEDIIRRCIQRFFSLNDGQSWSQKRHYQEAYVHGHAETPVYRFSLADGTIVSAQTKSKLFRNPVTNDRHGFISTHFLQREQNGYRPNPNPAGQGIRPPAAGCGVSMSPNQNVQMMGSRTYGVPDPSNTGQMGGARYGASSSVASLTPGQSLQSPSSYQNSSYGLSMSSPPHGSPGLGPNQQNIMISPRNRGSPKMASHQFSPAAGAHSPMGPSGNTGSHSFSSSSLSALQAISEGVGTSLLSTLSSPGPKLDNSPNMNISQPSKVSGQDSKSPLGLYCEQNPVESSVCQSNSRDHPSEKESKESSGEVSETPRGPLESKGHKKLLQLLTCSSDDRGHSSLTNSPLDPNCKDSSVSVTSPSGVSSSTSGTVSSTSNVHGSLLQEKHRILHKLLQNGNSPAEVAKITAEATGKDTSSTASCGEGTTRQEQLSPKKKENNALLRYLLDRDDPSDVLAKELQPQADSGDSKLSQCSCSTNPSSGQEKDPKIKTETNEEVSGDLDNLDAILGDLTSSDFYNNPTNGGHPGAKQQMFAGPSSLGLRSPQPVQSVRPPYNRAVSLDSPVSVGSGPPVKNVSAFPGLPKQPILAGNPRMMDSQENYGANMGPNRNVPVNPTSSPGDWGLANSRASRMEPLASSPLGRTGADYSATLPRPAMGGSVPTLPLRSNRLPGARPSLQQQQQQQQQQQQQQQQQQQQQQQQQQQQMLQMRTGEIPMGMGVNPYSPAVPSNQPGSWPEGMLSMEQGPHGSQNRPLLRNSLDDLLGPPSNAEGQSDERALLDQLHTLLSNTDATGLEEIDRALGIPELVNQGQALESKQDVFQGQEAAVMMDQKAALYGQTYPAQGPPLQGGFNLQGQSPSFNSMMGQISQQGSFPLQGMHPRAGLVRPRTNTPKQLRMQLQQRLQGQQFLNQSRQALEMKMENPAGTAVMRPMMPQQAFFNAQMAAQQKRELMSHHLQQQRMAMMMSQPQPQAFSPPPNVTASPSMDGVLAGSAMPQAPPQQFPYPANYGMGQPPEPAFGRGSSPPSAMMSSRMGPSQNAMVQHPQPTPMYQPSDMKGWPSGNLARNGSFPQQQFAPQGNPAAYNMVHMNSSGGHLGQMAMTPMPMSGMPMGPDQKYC
# B2AR ag CP1 = activates human beta-2 adrenergic receptor; shares compounds with Beta2AR agonist; Am2.2-beta2AR cells, FAP surface receptor, flow cytometry; hits give low values; percent response (surface receptor), % at 10 µM; actives 25% (n = 1,100);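 active = surface receptor percent response at or below 58%, roughly 3 SD from nonfluorescent compounds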
# FAP fluor counter = flagged in Am2.2 fluorescence counterscreen for beta-2AR agonists. calls only at 10 µM. AID 588765. Am2.2 cells, FAP fluorogen flow cytometry; hits give low values. 1,100 tested, under 10 active. shares compounds with Beta2AR agonist;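 active = percent response below a set limit in fluorescence channel 1 and below 50% in channel 8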
# * hit, by the source's call; i = inactive; / = not tested or not shown; ! = not active in a repeat. Only a selection was taken, and hits are over-represented in it overall.
SMILES,CHOP inhibitor,Beta2AR agonist,Dynein transport,CHOP UPR activ,UPR XBP1 act,p-CIP stab down,B2AR ag CP1,FAP fluor counter
COc1ccc(CN2CCC(Oc3ccc(C(=O)N4CCCC4)cc3)CC2)c(F)c1,/,26,/,1,-5,-14,107,i
CCCCOc1cccc(C(=O)Nc2ccc(NC(=O)c3cccs3)cc2)c1,/,79*,/,1,1,3,21*,i
CCc1ccc(CN2CCC(Oc3ccc(C(=O)N4CCCC4)cc3)CC2)cc1,/,82*,/,0,-3,-2,9.0*,i
C=CCN1c2ccccc2[C@]23C[C@@H](C(=O)OC)N(C(=O)c4cccs4)C2=NC(C(=O)OC)=C(C(=O)OC)[C@H]13,26,13,-0.69,4,9,-8,/,/
N#Cc1cc(Br)ccc1N=C1CCCN1c1ccccc1,14,-14,2,-1,-1,-5,/,/
O=C(c1cc2c(=O)n3ccccc3nc2s1)N1CCN(Cc2ccc3c(c2)OCO3)CC1,11,74*,-0.96,2,1,-13,24*,i
Oc1ccccc1Nc1nc(NCc2ccco2)c2ccccc2n1,18,51*,1.6,1,11,-7,23*,i
Cc1ccc2[nH]c(=O)c(CN(CC3COCCO3)C(=O)Nc3ccccc3F)cc2c1 (stereo unspecified),18,-1,-0.41,-2,-2,-2,/,/
NC(=S)N=Nc1c(O)n(Cc2ccc(F)cc2)c2ccccc12,17,-3,-0.24,-1,8,-2,102,i
COCCNC(=S)N/N=C(\C)c1ccc(Cl)s1,-21,5,-0.65,1,4,-7,108,i
CCc1nnc(NC(=O)CCC(=O)NCc2ccccc2Cl)s1,/,0,/,0,-3,5,/,/
COCCn1c(SCc2nnc(-c3ccccc3)o2)nc2sc3c(c2c1=O)CCC3,44,121*,-0.073,/,/,-9,130,i
O=C(CN1CCN(Cc2ccccc2)CC1)Nc1ccc(N2CCOCC2)cc1,-11,50*,-0.39,0,-2,10,118,i
COc1ccc(C2/C=C\CN(C(=O)c3ccccc3)CC(=O)N2Cc2ccc(F)cc2)cc1 (stereo unspecified),-19,-8,0.14,-2,0,-3,78,i
C=CCC1(CC=C)CCCN1C(=O)Cn1nnnc1CN(C)C(C)C,/,0,/,-1,-4,5,/,/
Cc1ccc(CS(=O)(=O)c2nc3c(c(N(C)C)n2)CCCC3)cc1,17,73*,0.76,-1,0,-11,27*,i
CC(C)(C)SCCNS(=O)(=O)c1ccc(F)cc1,61,-2,-0.29,-2,-2,-3,/,/
Cc1ccc(-n2nc3c(n2)/C(=N/O)CC/C3=N\O)cc1,11,7,0.55,0,7,-1,/,/
COc1ccc(Cl)cc1C(=O)Nc1cccc(-c2ccc3nncn3n2)c1,46,77*,-0.56,1,-1,6,88,i
Cc1ccc(O)c(NC(=O)c2cccc(NC(=O)c3ccco3)c2)c1,27,85*,0.85,1,2,1,19*,i
COc1ccc2c(c1)c1nc3n(c(=O)c1n2CC(=O)Nc1ccccc1)CCCS3,/,-12,/,4,2,-15,/,/
COC(=O)c1cnc(SCC(=O)c2ccccc2)n1C,/,-8,/,-1,-5,8,/,/
O=C(Cn1cnc2nc3n(c2c1=O)CCC3)NCc1ccccc1,6,-3,-0.62,-1,-1,8,/,/

# From PubChem
